{"source": "ChEMBL document CHEMBL3808358", "about": "“Rational Design of Small Peptides for Optimal Inhibition of Cyclooxygenase-2: Development of a Highly Effective Anti-Inflammatory Agent” (J Med Chem, 2016)", "key": {"[1]": {"target": "T1, Prostaglandin G/H synthase 1 (Ovis aries, UniProt P05979)", "T1 sequence (P05979 whole entry)": "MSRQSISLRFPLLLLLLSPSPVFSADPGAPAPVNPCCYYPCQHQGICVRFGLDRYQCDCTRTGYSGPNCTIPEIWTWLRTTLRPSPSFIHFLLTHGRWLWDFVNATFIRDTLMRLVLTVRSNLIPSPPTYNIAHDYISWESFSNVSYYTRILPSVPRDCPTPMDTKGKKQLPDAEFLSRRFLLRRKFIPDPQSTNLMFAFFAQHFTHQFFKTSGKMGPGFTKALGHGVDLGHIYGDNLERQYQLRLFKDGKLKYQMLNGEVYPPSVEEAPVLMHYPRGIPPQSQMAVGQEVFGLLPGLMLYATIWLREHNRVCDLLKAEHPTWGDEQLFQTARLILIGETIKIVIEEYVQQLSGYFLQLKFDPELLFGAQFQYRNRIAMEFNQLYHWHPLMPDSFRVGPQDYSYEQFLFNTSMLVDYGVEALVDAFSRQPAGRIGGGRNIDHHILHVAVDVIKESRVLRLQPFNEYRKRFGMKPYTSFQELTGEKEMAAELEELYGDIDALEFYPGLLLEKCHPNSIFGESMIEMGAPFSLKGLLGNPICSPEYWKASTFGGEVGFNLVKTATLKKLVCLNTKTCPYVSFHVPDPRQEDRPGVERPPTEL", "test": "Inhibition of ovine COX1 assessed as reduction in PGH2-derived PGF2alpha using arachidonic acid as substrate preincubated for 10 mins followed by substrate addition measured after 2 mins by enzyme immunoassay", "method_in_brief": "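Ovine COX-1 and human recombinant COX-2 with heme are preincubated with inhibitor for 10 min at 37 °C. Arachidonic acid is then added for 2 min at 37 °C. Prostaglandins are quantified by competitive AChE-tracer EIA, read at 420 nm. Four concentrations (10^-5 to 10^-8 M) are tested in triplicate. IC50 is taken from the dose-response curve of the mean % inhibition.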"}, "Mus musculus [2]": {"system": "Mus musculus", "test": "Analgesic activity in Swiss albino mouse assessed as reduction in capsaicin-induced paw licking at 5 mg/kg, ip dosed 30 mins before capsaicin injection measured for 10 mins relative to control", "type": "functional", "method_in_brief": "(§1)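 Swiss albino mice of either sex (25-35 g), kept at 22 ± 2 °C on a 12 h light/dark cycle with free food and water. 5 animals per group. Capsaicin (1.6 μg in 20 μL) is injected into the plantar surface of the hind paw. Pain is scored as the number of paw lickings over 10 min.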"}, "Mus musculus [3]": {"system": "Mus musculus", "test": "Analgesic activity in Swiss albino mouse assessed as reduction in capsaicin-induced paw licking at 5 to 10 mg/kg, ip dosed 30 mins before capsaicin injection measured for 10 mins", "type": "functional, organism-based", "method_in_brief": "as §1"}, "Mus musculus [4]": {"system": "Mus musculus", "test": "Analgesic activity in Swiss albino mouse assessed as reduction in formalin-induced paw flinches in inflammatory phase at 5 mg/kg, ip dosed 30 mins before formalin injection measured after 15 to 30 mins", "type": "functional, organism-based", "method_in_brief": "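Swiss albino mice of either sex (25-35 g). 20 μL of 2% formalin is injected into the plantar surface of the right hind paw 30 min after treatment. Hind paw flinches are counted for the neurogenic phase (0-5 min) and the inflammatory phase (15-30 min). Results are given as mean ± SEM.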"}, "[5]": {"target": "T2, Prostaglandin G/H synthase 2 (Homo sapiens) (UniProt P35354)", "T2 sequence (whole entry)": "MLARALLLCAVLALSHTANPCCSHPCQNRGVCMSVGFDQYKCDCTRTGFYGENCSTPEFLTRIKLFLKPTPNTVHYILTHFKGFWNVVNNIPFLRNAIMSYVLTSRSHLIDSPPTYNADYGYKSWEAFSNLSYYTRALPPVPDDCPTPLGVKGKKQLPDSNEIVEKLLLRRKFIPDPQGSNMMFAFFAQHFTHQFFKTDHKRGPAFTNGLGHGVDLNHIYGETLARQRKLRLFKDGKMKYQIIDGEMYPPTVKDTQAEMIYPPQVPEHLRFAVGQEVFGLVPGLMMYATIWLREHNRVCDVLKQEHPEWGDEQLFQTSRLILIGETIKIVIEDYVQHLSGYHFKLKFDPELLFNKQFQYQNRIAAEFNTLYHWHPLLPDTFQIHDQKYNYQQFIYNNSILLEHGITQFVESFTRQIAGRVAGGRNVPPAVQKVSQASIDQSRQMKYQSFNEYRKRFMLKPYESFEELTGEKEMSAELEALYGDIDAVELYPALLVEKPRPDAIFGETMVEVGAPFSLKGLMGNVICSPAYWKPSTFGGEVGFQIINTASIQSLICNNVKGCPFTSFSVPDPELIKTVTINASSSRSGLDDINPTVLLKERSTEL", "test": "Binding affinity to COX2 (unknown origin) at 100 uM by isothermal titration calorimetry", "method_in_brief": "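Isothermal titration calorimetry in HEPES buffer, pH 7.4. The ligand stock is 100 μM in ethanol/HEPES (1:99). The syringe is stirred at 500 rpm and delivers 19 injections of 2 μL into the enzyme-containing cell at 120 s intervals. Heats from buffer-only control titrations are subtracted. The fit gives Ka, ΔH and ΔS. Run in triplicate.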"}}, "note": "Calls of active or inactive are those of the source. The rule behind the calls is not given here. Residues, ends and D or L forms follow the SMILES beside them.", "data": [{"smiles": "COC(=O)[C@H](CC(C)C)NC(=O)[C@H](Cc1ccccc1)NC(=O)CNC(=O)CN", "note": "(H-GGFL-OMe)", "values": [{"measurement": "IC50", "setting": "[1]", "value": 6, "unit": "µM"}, {"measurement": "inhibition in vivo at 5 mg/kg", "setting": "Mus musculus [2]", "value": 80, "unit": "%"}, {"measurement": "Activity", "setting": "Mus musculus [3]", "value": "Active"}, {"measurement": "Activity", "setting": "Mus musculus [4]", "value": "Active"}, {"measurement": "Ka", "setting": "[5]", "value": 6.1, "unit": "×10⁴ /M"}]}]}
